# Measles CPE: compounds protecting cells from measles virus cytopathic effect, primary screen, measles RdRp inhibitor project, single point, MLSMR library, absorbance; Measles virus-infected cells, CPE protection; protection (pct of control), % at 4 µM; 1.5% of 140,000 active; AID 841, 2007; in the data active = protection mostly above about 24%, no sharp cut-off; inactive = mostly below about 26%
# hDAT+cocaine: changed hDAT dopamine uptake under cocaine IC80, either direction, primary screen, cocaine antagonist project, cell-based, LLC-PK1 hDAT, [14C]-dopamine uptake, MLSMR | LLC-PK1 hDAT cells, [14C]-dopamine uptake with cocaine IC80; actives deviate in either direction | B-score at 10 µM | 1.3% of 110,000 active;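 active = Z score or B-score, a plate-position-corrected score, falls beyond the plate's 99.7% confidence bounds, in either direction; inactive = both scores lie inside the 99.7% bounds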;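 note: scored against the spread of the other compound wells on the same plate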
# Target sequence (Q01959 whole entry, looked up): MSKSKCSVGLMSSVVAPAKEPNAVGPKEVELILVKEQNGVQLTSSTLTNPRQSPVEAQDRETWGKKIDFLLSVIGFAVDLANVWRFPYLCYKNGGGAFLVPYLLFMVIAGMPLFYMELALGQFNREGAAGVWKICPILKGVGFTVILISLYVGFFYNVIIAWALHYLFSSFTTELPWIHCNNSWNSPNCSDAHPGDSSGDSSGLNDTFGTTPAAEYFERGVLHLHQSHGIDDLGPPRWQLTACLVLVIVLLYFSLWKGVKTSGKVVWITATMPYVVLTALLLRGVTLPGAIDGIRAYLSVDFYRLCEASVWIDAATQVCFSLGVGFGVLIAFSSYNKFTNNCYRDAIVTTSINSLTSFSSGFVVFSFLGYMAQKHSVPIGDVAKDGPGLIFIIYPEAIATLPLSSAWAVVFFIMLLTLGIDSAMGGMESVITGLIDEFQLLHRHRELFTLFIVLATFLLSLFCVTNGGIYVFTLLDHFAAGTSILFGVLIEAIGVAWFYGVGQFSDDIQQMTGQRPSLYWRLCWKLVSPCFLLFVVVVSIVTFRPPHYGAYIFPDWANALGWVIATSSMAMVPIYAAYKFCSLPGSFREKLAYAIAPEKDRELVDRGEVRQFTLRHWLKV
# WT yeast gro inh: growth inhibition of WT strain, primary screen, mitochondrial fusion inhibitor project, WT and mutant strains, chemical genetic. mitochondrial fusion phenotypic screen. inhibition, % at 10 µM. 2.1% of 190,000 active; in the data active = inhibition above about 58%; tested in S. cerevisiae
# BB579 growth dn: growth inhibitors of yeast BB579 in restrictive medium, primary screen, yeast lifespan-shortening project, S. cerevisiae; OD615, 48 h; inhibition, % at 10 µM; 0.51% of 140,000 active; AID 804, 2007;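 active = inhibition above a set limit, 3 SD over the mean compound inhibition, cut at about 44% in these data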
#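 System: DeaD yeast strain BB579; buffer or medium: CSMM-D dextrose restrictive medium; technique: OD at 615 nm; schedule: 4 h cell preincubation, 48 h compound exposure, 30 °C humidified; doses: single 10 µM dose; controls: amphotericin B 10 µg/mL, positive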
# Yeast life ext: compounds extending yeast replicative lifespan, primary screen, S. cerevisiae, OD615; S. cerevisiae growth with nicotinamide; deaD strain in restrictive glucose medium; inhibition of the nicotinamide effect, % at 10 µM; 0.68% of 130,000 active;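 active = inhibition above a set limit, placed 3 SD over the median of all compounds, cut at about 26% in these data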;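 note: 0% = nicotinamide-treated wells and 100% = cells grown without nicotinamide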
#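 System: DeaD-strain S. cerevisiae / Buffer or medium: CSMM-D, restrictive glucose (dextrose) synthetic minimal medium / Probe or stimulus: nicotinamide, 1.5 mM, co-present with compound / Compound: one concentration, 10 µM, DMSO 0.25% / Incubation: 48 h compound exposure at 30 °C, humidified / Technique: optical density (absorbance) at 615 nm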
# RAM network inh: inhibitors of the yeast RAM network, primary screen, dse1pr::URA3 reporter, 5-FOA selection; S. cerevisiae dse1pr::URA3 reporter, 5-FOA growth OD615, 2 d; analog-sensitive cbk1-as2 kinase mutant strain; inhibition, % at 50 µM; 1.8% of 190,000 active; AID 868, 2007;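 active = inhibition above a set limit, 3 SD over mean compound inhibition, cut at about 8.4% in these data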;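 note: 0% = DMSO-only wells with no growth and 100% = 10 µM 1-NA-PP1 full growth; inhibition rescues growth on 5-FOA so higher OD means more RAM inhibition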
# * marks the source's active call; other numbers are inactive results; nt = not tested or not shown. The list is not random: actives were taken first. Their share in the collection is about 6.1%.
SMILES,Measles CPE,hDAT+cocaine,WT yeast gro inh,BB579 growth dn,Yeast life ext,RAM network inh
COC(=O)C1=C(C)NC(=O)C1(NC(=O)CN1CCCC1=O)C(F)(F)F (stereo unspecified),40.8*,0.276,-8.1,-27.6,-4.3,-0.6
CC(C)(C)NS(=O)(=O)c1cc(C(=O)Nc2sccc2C#N)ccc1Cl,13.4,nt,5.4,1.1,-1.3,3.2
O=C(Cn1nnc(-c2cccs2)n1)Nc1ccccc1C(F)(F)F,nt,nt,-4.3,nt,nt,3.6
Cc1c(CN(C)C)c2c(n1Cc1ccccc1)C(=O)c1ccc(Br)cc1-2,13.8,0.665,82.2*,-22.6,-11.1,-1.0
COc1ccccc1Nc1nc(N)nc(CN2CCN(c3ccccc3)CC2)n1,9.0,2.51*,14.0,3.7,-17.2,0.0
Cc1ccc(NC(=O)c2onc(C)c2Cl)cc1,26.1,-2.64*,1.7,-5.8,-7.7,-0.2
COc1ccccc1Nc1ncc(-c2cccs2)s1,13.5,-0.803,16.7,-37.6,-11.4,9.9*
Cc1scc(-c2n[nH]c(=S)n2Cc2ccccc2)c1C,14.9,nt,70.9*,-28.4,-0.3,1.5
O=C1OC(C(=O)Nc2nccs2)Cc2ccccc21 (stereo unspecified),5.6,1.63,2.7,-20.3,-23.4,-0.1
COc1ccc(S(=O)(=O)NCCc2nnc3ccc(SCC(=O)Nc4nc(C)cs4)nn23)cc1,6.1,nt,-17.0,-62.2,1.6,1.3
COC(=O)c1ccc(S(=O)(=O)N2CCCCCC2)cc1,12.2,0.954,-4.8,-22.0,2.5,1.2
O=C(NCCN1CCOCC1)NC1(C(F)(F)F)Oc2ccccc2O1,11.1,-4.71,2.4,-6.8,-4.4,-1.5
COc1ccccc1N(CN1CCCC1=O)C(=O)c1c(F)cccc1F,20.7,0.431,-17.8,-22.4,103.3*,1.8
COc1ccc(N(CC(=O)Nc2cc(C)ccc2C)S(=O)(=O)c2ccccc2[N+](=O)[O-])c(OC)c1,nt,nt,-1.7,nt,nt,1.6
O=C(Nc1nnc(C2=COCCO2)o1)c1ccc(Cc2ccccc2)cc1,nt,nt,67.8*,nt,nt,2.2
CCCNC(=O)CC1Sc2ccccc2NC1=O (stereo unspecified),13.1,0.335,-10.1,-76.7,-3.3,0.6
CC1CCCCN1S(=O)(=O)c1ccc(C(=O)Nc2nnc(-c3ccccn3)o2)cc1 (stereo unspecified),nt,nt,13.3,nt,nt,4.7
CC1CN(C(=S)SCC(=O)c2ccc(Cl)cc2)CC(C)O1 (stereo unspecified),12.6,nt,3.7,-36.4,-1.2,2.8
CCCc1cc(-c2n[nH]c(=S)n2CC(C)C)cs1,26.5,nt,62.4*,-29.6,10.3,-1.1
CC1(C)CCC23CC[C@]4(C)C(OC2=O)(C3C1)[C@H]1O[C@H]1C1[C@@]2(C)CC[C@@H](O)C(C)(C)C2CC[C@]14C (stereo partly specified),nt,-0.668,nt,nt,nt,nt
O=C(Nc1cccc(C(F)(F)F)c1)N1CCC(c2nc(-c3ccc(F)cc3)no2)CC1,10.5,-0.513,78.9,-40.3,-11.3,10.0*
Cc1ccc(S(=O)(=O)n2c3ccc(Cl)cc3c3nc(C)sc32)cc1,17.0,nt,63.8*,-20.1,-7.9,5.1
Cc1ccc(C(=O)c2ccc(N3CCOCC3)c(F)c2)cc1,24.4,4.45*,11.4,9.3,nt,-0.9
CCCCc1nc(N2CCOCC2)c(C#N)c2c1CCCC2,55.6*,0.876,2.0,15.3,-26.0,0.0
O=C(c1cc2ccccc2oc1=O)N1CCN(c2ccc(N3CCOCC3)nn2)CC1,8.0,0.536,-8.1,-11.0,-4.6,0.3
SMILES,Measles CPE,hDAT+cocaine,WT yeast gro inh,BB579 growth dn,Yeast life ext,RAM network inh
O=C(NCc1ccc(Cl)s1)c1cc(COc2c(F)cccc2F)on1,nt,nt,-0.2,nt,nt,9.1*
O=C(/C=C/c1ccc(Br)cc1)NC(=S)N1CCOCC1,nt,nt,-12.0,nt,nt,0.5
CC(NC(=O)C(NC(=O)C(Cc1c[nH]c2ccccc12)NC(=O)OC(C)(C)C)C(C)C)C(N)=O (stereo unspecified),nt,nt,8.2,nt,nt,-1.4
CC(C)Cn1c(N)c(C(=O)COC(=O)c2ccc(Cl)cc2)c(=O)n(C)c1=O,nt,nt,22.6,nt,nt,0.6
Cc1cccc(C)c1OC(=O)C(c1ccccc1)c1ccccc1,12.0,nt,55.1,-17.6,13.8,-0.7
Oc1ccc(/C=N/NC(=S)NCc2ccco2)cc1,40.7*,-0.898,-22.1,-11.6,-16.2,1.5
Cc1cc(Cl)ccc1OCC(=O)OCC(=O)Nc1ccc(F)c([N+](=O)[O-])c1,22.4,nt,13.6,-21.4,-5.2,9.2*
NC(N)=NS(=O)(=O)c1ccc(NC(=S)NC(=O)c2ccc3c(c2)OCO3)cc1,nt,nt,2.9,nt,nt,9.1*
COc1cc(/C=N/OCC(=O)Nc2cc(C)on2)ccc1OCc1ccccc1,75.4*,nt,4.6,-71.5,3.4,8.3
CCC(C(=O)NCc1ccccc1OC)n1nc(C)n2c(cc3occc32)c1=O (stereo unspecified),2.5,0.0476,-4.1,-43.3,-8.8,0.1
COc1ccc(C2CCCN2C(=O)c2cccs2)cc1 (stereo unspecified),1.1,-0.644,-9.6,-13.4,-4.1,1.5
Cc1ccc(C(=O)OCCN2CCN(c3ncc(C(F)(F)F)cc3Cl)CC2)cc1,4.7,1.16,67.3*,23.9,-18.9,0.5
COc1ccc(-c2noc(-c3cccnc3)n2)cc1OC,nt,nt,1.9,nt,nt,2.6
CCOCCCNC(=O)C(c1ccc(Cl)cc1)N1CCC2(CC1)OCCO2 (stereo unspecified),14.9,-8.53*,6.8,0.9,0.2,0.6
Cc1ccc(S(=O)(=O)NC(=O)c2cc(C)n(-c3cc(S(=O)(=O)N4CCOCC4)ccc3N3CCCC3)c2C)cc1,10.8,0.00992,-5.0,-60.4,-10.0,3.9
CCN1CCc2nc(NC(=O)c3ccccc3)sc2C1,7.8,nt,80.9*,-44.3,-9.4,1.6
O=C(Nc1ccccc1)NC1CCCc2ccccc21 (stereo unspecified),nt,nt,9.2,nt,nt,1.2
O=C(NCc1ccc2c(c1)OCO2)c1ccc(CSCc2ccc(Cl)cc2)o1,19.3,nt,59.1*,-32.4,5.8,7.3
C=CCOC(=O)C1=C[C@H](c2ccc(Br)cc2)C[C@H](OCc2ccc(CO)cc2)O1,nt,-0.017,nt,nt,nt,nt
Cc1nsc(Nc2ccc([N+](=O)[O-])cc2)c1C#N,nt,nt,5.2,nt,nt,2.1
CNc1oc(-c2cccc3ccccc23)nc1C#N,5.3,0.313,8.5,-32.8,-15.4,2.6
CCOc1cc(CNCCO)cc(Br)c1OCc1ccccc1Cl,8.4,1.25,97.7*,12.4,-14.6,0.3
COc1ccc(OC)c(-c2cc(C(=O)N3CCCc4ccccc43)no2)c1,6.8,0.21,35.4,-41.0,-2.4,9.3*
CNC(=S)N(CCc1c(C)[nH]c2ccc(C)cc12)Cc1ccco1,21.1,nt,15.8,-13.2,-1.9,7.4
